How the values were obtained:
[1] = tested on: Abutilon theophrasti; assay: Herbicidal activity against Abutilon theophrasti (velvetleaf) assessed as growth inhibition at 150 g/ha postemergence treatment measured after 15 days by Greenhouse test; type: functional; details: post-emergence, 360 h, read-out: GI
Procedure, shortened: (§1)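 Test compounds were made up as 100 g/L emulsifiable concentrates (DMF solvent, Tween-80 emulsifier) and diluted with water. About 20 seeds were sown 1–3 cm deep in clay soil (pH 6.5, 1.6% organic matter) in 9.5 cm pots, kept at 15–30 °C and 50% RH. Postemergence spray was applied to dicots at the 2-leaf stage and monocots at the 1-leaf stage. Controls were untreated and solvent-treated. Injury was scored visually at 15 days, with three replicates.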

[2] = tested on: Eclipta prostrata; assay: Herbicidal activity against Eclipta prostrata assessed as growth inhibition at 150 g/ha postemergence treatment measured after 15 days by Greenhouse test; type: functional; details: post-emergence, 360 h, read-out: GI; procedure, shortened: as §1
[3] = tested on: Amaranthus retroflexus; assay: Herbicidal activity against Amaranthus retroflexus assessed as growth inhibition at 150 g/ha postemergence treatment measured after 15 days by Greenhouse test; type: functional; details: post-emergence, 360 h, read-out: GI; procedure, shortened: as §1
[4] = tested on: Setaria faberi; assay: Herbicidal activity against Setaria faberi (Giant Foxtail) assessed as growth inhibition at 150 g/ha postemergence treatment measured after 15 days by Greenhouse test; type: functional; details: post-emergence, 360 h, read-out: GI; procedure, shortened: as §1
[5] = tested on: Digitaria sanguinalis; assay: Herbicidal activity against Digitaria sanguinalis (hairy crabgrass) assessed as growth inhibition at 150 g/ha postemergence treatment measured after 15 days by Greenhouse test; type: functional; details: post-emergence, 360 h, read-out: GI; procedure, shortened: as §1
[6] = tested on: Echinochloa crus-galli; assay: Herbicidal activity against Echinochloa crus-galli (barnyard grass) assessed as growth inhibition at 150 g/ha postemergence treatment measured after 15 days by Greenhouse test; type: functional; details: post-emergence, 360 h, read-out: GI; procedure, shortened: as §1
[7] = target: T1, Protoporphyrinogen oxidase (Homo sapiens) (UniProt P50336); assay: Inhibition of Homo sapiens (human) recombinant protoporphyrinogen oxidase by fluorescence detection
T1 sequence (whole entry): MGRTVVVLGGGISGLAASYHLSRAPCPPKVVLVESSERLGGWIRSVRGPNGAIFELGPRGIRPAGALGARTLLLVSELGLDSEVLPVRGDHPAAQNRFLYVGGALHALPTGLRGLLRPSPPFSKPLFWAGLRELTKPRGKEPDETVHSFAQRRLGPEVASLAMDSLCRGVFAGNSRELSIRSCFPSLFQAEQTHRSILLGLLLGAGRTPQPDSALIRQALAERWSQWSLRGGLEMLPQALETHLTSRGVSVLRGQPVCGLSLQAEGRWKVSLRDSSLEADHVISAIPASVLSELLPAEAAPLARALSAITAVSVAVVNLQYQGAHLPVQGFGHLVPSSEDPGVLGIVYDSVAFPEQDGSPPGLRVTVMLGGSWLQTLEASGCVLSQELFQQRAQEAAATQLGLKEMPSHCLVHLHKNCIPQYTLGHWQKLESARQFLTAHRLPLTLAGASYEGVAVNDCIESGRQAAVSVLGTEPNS

[8] = tested on: Brassica juncea; assay: Herbicidal activity against Brassica juncea assessed as growth inhibition at 150 g/ha postemergence treatment measured after 15 days by Greenhouse test; type: functional; details: post-emergence, 360 h, read-out: GI; procedure, shortened: as §1

SMILES | inhibition of growth at 150 g/ha [1] [%] | inhibition of growth at 150 g/ha [2] [%] | inhibition of growth at 150 g/ha [3] [%] | inhibition of growth at 150 g/ha [4] [%] | inhibition of growth at 150 g/ha [5] [%] | inhibition of growth at 150 g/ha [6] [%] | Ki [7] [nM] | inhibition of growth at 150 g/ha [8] [%]
CCOC(=O)Sc1nc2cc(N3C(=O)c4ccccc4C3=O)c(F)cc2s1 | 80 | 80 | 80 | < 50 | < 50 | < 50 | 510 | 
COC(=O)CSc1nc2cc(N3C(=O)C4=C(CCCC4)C3=O)c(Cl)cc2s1 |  | 60 | 60 | < 50 | < 50 | < 50 | 3920 | < 50
CCOC(=O)CSc1nc2cc(N3C(=O)C4=C(CCCC4)C3=O)c(F)cc2s1 |  | 50 | 80 | 60 | 60 | 60 | 250 | < 50
CCOC(=O)CSc1nc2cc(N3C(=O)C4=C(CCCC4)C3=O)c(Cl)cc2s1 |  | 60 | 80 | < 50 | < 50 | < 50 | 1660 | < 50
CCCOC(=O)CSc1nc2cc(N3C(=O)C4=C(CCCC4)C3=O)c(F)cc2s1 |  | 80 | 80 | < 50 | 60 | 60 | 280 | 60
CCOC(=O)C(C)(C)Sc1nc2cc(N3C(=O)C4=C(CCCC4)C3=O)c(Cl)cc2s1 |  | 60 | 80 | < 50 | < 50 | < 50 | 1660 | < 50
COC(=O)CSc1nc2cc(N3C(=O)c4ccccc4C3=O)c(F)cc2s1 |  |  |  |  |  |  | 2250 | 
CCOC(=O)CCSc1nc2cc(N3C(=O)C4=C(CCCC4)C3=O)c(F)cc2s1 |  | 80 | 80 | < 50 | 50 | 50 | 110 | 80
CCOC(=O)CCSc1nc2cc(N3C(=O)C4=C(CCCC4)C3=O)c(Cl)cc2s1 |  | 60 | 60 | < 50 | < 50 | < 50 | 320 | 60
CCOC(=O)CCSc1nc2cc(N3C(=O)c4ccccc4C3=O)c(Cl)cc2s1 |  |  |  |  |  |  | 3760 | 
COC(=O)Sc1nc2cc(N3C(=O)C4=C(CCCC4)C3=O)c(Cl)cc2s1 |  | 60 | 60 | < 50 | < 50 | < 50 | 520 | < 50
CC(C)OC(=O)CSc1nc2cc(N3C(=O)C4=C(CCCC4)C3=O)c(F)cc2s1 |  | 80 | 80 | 50 | 60 | 60 | 210 | 60
CCCOC(=O)CSc1nc2cc(N3C(=O)c4ccccc4C3=O)c(F)cc2s1 | 80 |  | 80 | 50 | < 50 | < 50 | 1240 | 
CCOC(=O)Sc1nc2cc(N3C(=O)C4=C(CCCC4)C3=O)c(Cl)cc2s1 |  | 50 | 50 | < 50 | < 50 | < 50 | 470 | < 50
CCOC(=O)C(C)Sc1nc2cc(N3C(=O)c4ccccc4C3=O)c(F)cc2s1 (stereo not given) |  |  |  |  |  |  | 132000 | 
CCOC(=O)C(C)Sc1nc2cc(N3C(=O)c4ccccc4C3=O)c(Cl)cc2s1 (stereo not given) |  |  |  |  |  |  | 85900 | 
CCOC(=O)CCSc1nc2cc(N3C(=O)c4ccccc4C3=O)c(F)cc2s1 |  |  |  |  |  |  | 5520 | 
COC(=O)Sc1nc2cc(N3C(=O)C4=C(CCCC4)C3=O)c(F)cc2s1 |  | 80 | 80 | < 50 | < 50 | < 50 | 80 | 80
CCOC(=O)CCCSc1nc2cc(N3C(=O)C4=C(CCCC4)C3=O)c(Cl)cc2s1 |  | 60 | 80 | < 50 | < 50 | < 50 | 750 | < 50
CCOC(=O)C(C)Sc1nc2cc(N3C(=O)C4=C(CCCC4)C3=O)c(Cl)cc2s1 (stereo not given) |  | 60 | 60 | < 50 | < 50 | < 50 | 800 | < 50
CC(C)OC(=O)CSc1nc2cc(N3C(=O)c4ccccc4C3=O)c(F)cc2s1 | 80 | 60 | 80 | < 50 | < 50 | < 50 | 1500 | 
CCOC(=O)C(C)Sc1nc2cc(N3C(=O)C4=C(CCCC4)C3=O)c(F)cc2s1 (stereo not given) |  | 80 | 80 | 60 | 60 | 60 | 290 | 80
CC(C)(C)OC(=O)CSc1nc2cc(N3C(=O)C4=C(CCCC4)C3=O)c(F)cc2s1 |  | 80 | 80 | < 50 | 60 | < 50 | 180 | 80

Reference: ChEMBL document CHEMBL3045880, “Design and syntheses of novel N-(benzothiazol-5-yl)-4,5,6,7-tetrahydro-1H-isoindole-1,3(2H)-dione and N-(benzothiazol-5-yl)isoindoline-1,3-dione as potent protoporphyrinogen oxidase inhibitors” (J Agric Food Chem, 2011)
